Source: ChEMBL document CHEMBL5143543, “Synthesis and evaluation of enantiomers of hydroxychloroquine against SARS-CoV-2 in vitro” (Bioorg Med Chem, 2022)
Active and inactive are the calls of the source. No cut-off for these calls is given here.

Key:
[1] = Toxicity in mouse assessed as death at 230 mg/kg, po measured after 7 days; assay type: organism-based; conditions: in vivo, 168 h, time 7 day
In short: (§1)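 Male and female mice (25 g; n = 8 per group; vehicle-control and test groups) were fasted overnight. Compounds were given as sulfate salts in physiological saline, intragastrically at 230 mg/kg twice a day; controls received saline. Survival was followed by day post dosing, in a double-dose acute toxicity assay.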

SARS-CoV-2 [2] = assay: Antiviral activity against SARS-CoV-2 infected in Vero E6 cells assessed as viral RNA level measured after 48 hrs by RT-PCR analysis; assay type: functional, organism-based; conditions: Severe acute respiratory syndrome coronavirus 2, Vero C1008, 48 h
SARS-CoV-2 [3] = assay: Antiviral activity against SARS-CoV-2 infected in Vero E6 cells assessed as virus-induced cytopathic effect at 40 uM measured after 48 hrs by CCK-8 assay; assay type: functional, organism-based; conditions: Severe acute respiratory syndrome coronavirus 2
[4] = Toxicity in mouse assessed as death at 230 mg/kg, po measured after 9 days; assay type: organism-based; conditions: in vivo, 216 h, time 9 day; in short: as §1
[5] = Toxicity in mouse assessed as death at 230 mg/kg, po measured after 12 days; assay type: organism-based; conditions: in vivo, 288 h, time 12 day; in short: as §1
SARS-CoV-2 [6] = assay: Antiviral activity against SARS-CoV-2 infected in Vero E6 cells assessed as virus-induced cytopathic effect at 5 uM measured after 48 hrs by CCK-8 assay; assay type: functional, organism-based; conditions: Severe acute respiratory syndrome coronavirus 2

Compound	Activity [1]	EC50 (SARS-CoV-2 [2])	Activity (SARS-CoV-2 [3])	Activity [4]	Activity [5]	Activity (SARS-CoV-2 [6])
CCN(CCO)CCCC(C)Nc1ccnc2cc(Cl)ccc12.O=S(=O)(O)O (racemic) [HYDROXYCHLOROQUINE SULFATE]	Toxic	5.09 µM	Active	–	–	–
CCN(CCO)CCC[C@@H](C)Nc1ccnc2cc(Cl)ccc12.O=S(=O)(O)O	–	5.38 µM	Active	Toxic	–	–
CCN(CCO)CCC[C@H](C)Nc1ccnc2cc(Cl)ccc12.O=S(=O)(O)O	–	3.05 µM	Active	–	Non-Toxic	–
CCC(CC)COC(=O)[C@H](C)N[P@](=O)(OC[C@H]1O[C@@](C#N)(c2ccc3c(N)ncnn23)[C@H](O)[C@@H]1O)Oc1ccccc1	–	–	–	–	–	Active
